Reference: PubChem BioAssay
Records with an inconclusive call do not appear.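 How the source made its calls, unless noted: active means viability at or below 27.92% in each of two runs, the all-compound median minus 4 SD; inconclusive means no clear call, values can overlap the other calls; inactive means the rest.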

How the values were obtained:
[1] = OD615 S. cerevisiae growth inhibition, permissive medium, pilot counter-assay, permissive growth control for S. cerevisiae lifespan shortening project (AID 705;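 active means growth inhibition above 25% in both replicates, a cutoff set 3 SD above the mean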); conditions: OD615, 24 h, at 10 µM, active compounds read high
How it was run: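 assay system = Saccharomyces cerevisiae strain carrying genetically modified DeaD replicative-lifespan system | technique = absorbance (optical density) at 615 nm | buffer or medium = permissive raffinose/galactose medium | timing = cells pre-grown 4 h, then 24 h compound exposure, 30 °C humidified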

[2] = Restrictive medium S. cerevisiae growth inhibition, OD615, pilot screen of yeast lifespan reduction project, restrictive growth control (AID 706;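 active means growth inhibition above a set limit, 3 SD over mean compound inhibition, in both replicates, cut at about 43% in these data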;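 further: modified DeaD lifespan yeast strain shifted to restrictive glucose medium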); conditions: OD615, 48 h, at 10 µM, active compounds read high
How it was run: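 System: modified S. cerevisiae. Buffer or medium: CSMM-D glucose medium. Incubation: 4 h pre-growth plus 48 h compound exposure, 30 °C. Detection: absorbance (optical density) measured at 615 nm.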

[3] = viability gain of MRP-1-high H69AR cells under doxorubicin, pilot screen, MRP-1 activator project, CellTiter-Glo, duplicate (AID 807;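 active means viability increase at or above a cutoff of the median across tested compounds plus 3 SD, cut at about 8.5% in these data, passing the limit was not always enough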;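 further: compound pretreatment 18-22 h then 72 h combined with doxorubicin; 0% = doxorubicin alone and 100% = vehicle without doxorubicin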); conditions: H69AR viability with doxorubicin, CellTiter-Glo luminescence; at 10 µM; active compounds read high
[4] = growth suppression of beta-catenin knockout HCT116, pilot screen, human colon tumor cells (AID 823;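 active means cell viability at or below a set limit in both duplicate runs, the limit being the all-compound median minus 4 SD, cut at about 23% in these data, passing the limit was not always enough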;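 further: 0% = wells killed by 20 µM Hyamine and 100% = untreated DMSO cell wells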); conditions: CellTiter-Glo, 60 h, at 10 µM, active compounds read low
[5] = growth suppression of PTEN-deleted HCT116, pilot screen, cell-based, HCT116 clonal line, CellTiter-Glo (AID 824); conditions: 60 h, at 10 µM, active compounds read low;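 further: 0% = 20 µM Hyamine control and 100% = vehicle cell control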
[6] = inhibitors of the yeast RAM network, pilot screen, dse1pr::URA3 reporter, 5-FOA selection (AID 869;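 active means inhibition over a set limit, the all-compound mean plus 3 SD, in both replicate runs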;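 further: 0% = DMSO wells with no growth and 100% = 10 µM 1-NA-PP1 with full growth; RAM network block rescues cells from 5-FOA so hits raise OD615 growth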); conditions: S. cerevisiae dse1pr::URA3 5-FOA growth, OD615, 2 d; at 10 µM; active compounds read high; strain carries analog-sensitive mutant Cbk1 kinase
[7] = RAM signaling pathway blockade in yeast – S. cerevisiae, Pdr1DBD-CYC8 efflux-inhibited sensitized strain, primary screen (AID 1298;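 active means RAM network inhibition above 8.4% in each of two replicates, 3 SD over the compound average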;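 further: 0% = DMSO untreated cells without growth and 100% = 10 µM 1-NA-PP1 full growth; higher means more yeast growth rescued from 5-FOA killing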); conditions: S. cerevisiae cbk1-as DSE1-URA3 strain, 5-FOA growth OD615, 2 d; at 50 µM; active compounds read high

O=C(c1ccccc1)C(Sc1ncn[nH]1)c1ccccc1 (stereo not drawn)
inactive: growth inhibition [1] -8.75% | growth inhibition [2] 0.305% | viability increase [3] 5.4% | viability [4] 92.5% | viability [5] 85.7% | inhibition [6] 1.1% | RAM network inhibition [7] 2.92%

COC(=O)CSc1ccc2nnc(-c3ccc(OC)c(OC)c3)n2n1
inactive: growth inhibition [1] -10.3% | growth inhibition [2] -18.4% | viability increase [3] -0.56% | viability [4] 106% | viability [5] 107% | inhibition [6] -0.01% | RAM network inhibition [7] 3.82%

Cc1nc2ccccc2c2oc(C(=O)N3CCc4ccccc43)cc12
inactive: growth inhibition [1] -11.5% | growth inhibition [2] -16.6% | viability increase [3] -0.71% | viability [4] 95.5% | viability [5] 89.1% | inhibition [6] 0.625% | RAM network inhibition [7] -0.73%

CN(c1nnc(N)s1)C1CCCCC1
inactive: growth inhibition [1] 1.35% | growth inhibition [2] 14% | viability increase [3] -1.87% | viability [4] 104% | viability [5] 98.7% | inhibition [6] 2.38% | RAM network inhibition [7] 3.49%

CC1CCCCN1Cc1nc2c(c(=O)n(C)c(=O)n2C)n1Cc1cccc2ccccc12 (stereo not drawn)
inactive: growth inhibition [1] -4.17% | growth inhibition [2] -4.83% | viability increase [3] -0.2% | viability [4] 94.2% | viability [5] 89% | inhibition [6] 1.91% | RAM network inhibition [7] 2.8%

O=C(Nc1ccc2nc(-c3cccnc3)[nH]c2c1)c1ccco1
inactive: growth inhibition [1] -2% | growth inhibition [2] -20.3% | viability increase [3] -2.85% | viability [4] 100% | viability [5] 97.4% | inhibition [6] 0.845% | RAM network inhibition [7] 4.67%

CCOC(=O)c1sc(NC(=O)C2CC2)nc1C
inactive: growth inhibition [1] -2.83% | growth inhibition [2] 0.375% | viability increase [3] 0.91% | viability [4] 99.6% | viability [5] 95.1% | inhibition [6] 0.595% | RAM network inhibition [7] -1.46%

COc1cc(C(=O)N2CCN(C(=O)C(Cc3cc(C)ccc3C)NC(C)=O)CC2)cc(OC)c1OC (stereo not drawn)
inactive: growth inhibition [1] -24.3% | growth inhibition [2] -16.3% | viability increase [3] -2.13% | viability [4] 97.7% | viability [5] 88.2% | inhibition [6] 1.05% | RAM network inhibition [7] 1.42%

COc1ccc(OC)c(CCNC(=O)C2CCN(c3nnc(-n4cccc4)s3)CC2)c1
inactive: growth inhibition [1] -7.79% | growth inhibition [2] -20.5% | viability increase [3] -4.48% | viability [4] 85.2% | viability [5] 81.9% | inhibition [6] 4.26% | RAM network inhibition [7] 7.35%

COC(=O)c1ccccc1NC(=O)c1c(O)c2c([nH]c1=O)CCCC2
inactive: growth inhibition [1] -23.1% | growth inhibition [2] -12.7% | viability increase [3] -5.62% | viability [4] 88.3% | viability [5] 93% | inhibition [6] 1.71% | RAM network inhibition [7] 1.65%

Cn1c(=O)c2c(nc(NCc3ccccc3)n2C)n(C)c1=O
inactive: growth inhibition [1] -4.99% | growth inhibition [2] -2.69% | viability increase [3] -1.73% | viability [4] 99.6% | viability [5] 95.4% | inhibition [6] 0.45% | RAM network inhibition [7] 1.42%

CCOCCn1c(CN(Cc2ccccc2)Cc2ccccc2)nc2c1c(=O)n(C)c(=O)n2C
inactive: growth inhibition [1] 0.79% | growth inhibition [2] 12.6% | viability increase [3] -2.62% | viability [4] 64.7% | viability [5] 57.6% | inhibition [6] 1.48% | RAM network inhibition [7] 5.44%

Cc1cc(NC(=O)c2cc(C3CC3)on2)n(-c2ccccc2)n1
inactive: growth inhibition [1] -16.2% | growth inhibition [2] -17.8% | viability increase [3] -0.45% | viability [4] 101% | viability [5] 99.6% | inhibition [6] 0.355% | RAM network inhibition [7] 8.58%

CC1CCCN(Cc2nc3c(c(=O)n(C)c(=O)n3C)n2Cc2cccc3ccccc23)C1 (stereo not drawn)
inactive: growth inhibition [1] -4.69% | growth inhibition [2] -2.08% | viability increase [3] -3.36% | viability [4] 73.2% | viability [5] 80% | inhibition [6] 1.08% | RAM network inhibition [7] 0.76%

CCOC(=O)Cc1csc(SCn2nnc3ccccc3c2=O)n1
inactive: growth inhibition [1] -8.4% | growth inhibition [2] -9.13% | viability increase [3] 0.7% | viability [4] 94.8% | viability [5] 94.8% | inhibition [6] 2.31% | RAM network inhibition [7] 1.31%

O=C(CCS(=O)(=O)c1cccs1)NC1CCCCCC1
inactive: growth inhibition [1] -2.95% | growth inhibition [2] -4.64% | viability increase [3] -0.19% | viability [4] 94.6% | viability [5] 92.7% | inhibition [6] 1.29% | RAM network inhibition [7] 5.23%

CCC(C)N1C(=O)CCC1C(=O)NCc1ccc2c(c1)OCO2 (stereo not drawn)
inactive: growth inhibition [1] -0.51% | growth inhibition [2] -0.82% | viability increase [3] -3.05% | viability [4] 102% | viability [5] 97.2% | inhibition [6] 2.33% | RAM network inhibition [7] 4.46%

COc1ccc(C)cc1NC(=O)c1cc2c(CO)cnc(C)c2oc1=N
inactive: growth inhibition [1] -16.1% | growth inhibition [2] -10.5% | viability increase [3] -0.06% | viability [4] 97.5% | viability [5] 89.7% | inhibition [6] 1.31% | RAM network inhibition [7] 0.63%

Cc1cc(Nc2ccccc2F)n2nc(C)nc2n1
inactive: growth inhibition [1] -13% | growth inhibition [2] -6.23% | viability increase [3] -1.87% | viability [4] 99.2% | viability [5] 99.5% | inhibition [6] 1.95% | RAM network inhibition [7] 0.37%

Cc1ccccc1NC(=O)CSC(N)=O
inactive: growth inhibition [1] -1.39% | growth inhibition [2] 14.1% | viability increase [3] -4.63% | viability [4] 89.4% | viability [5] 91% | inhibition [6] 0.48% | RAM network inhibition [7] 8.45%

Cc1cc(C(=O)NCC(c2ccco2)N(C)C)no1 (stereo not drawn)
inactive: growth inhibition [1] -3.54% | growth inhibition [2] -10.7% | viability increase [3] -2.83% | viability [4] 98.1% | viability [5] 99.6% | inhibition [6] 1.4% | RAM network inhibition [7] 8.39%

O=C(c1cnc2n(c1=O)CCS2)N1CCN(C(c2ccccc2)c2ccc(Cl)cc2)CC1 (stereo not drawn)
inactive: growth inhibition [1] -9.19% | growth inhibition [2] -3.16% | viability increase [3] -5.31% | viability [4] 79.1% | viability [5] 63.7% | inhibition [6] 1.31% | RAM network inhibition [7] 2.72%

CCNC(=O)c1c(N)sc2c1CCCCC2
inactive: growth inhibition [1] -5.81% | growth inhibition [2] 1.6% | viability increase [3] -2.57% | viability [4] 103% | viability [5] 100% | inhibition [6] 1.88% | RAM network inhibition [7] 4.23%

COc1ccccc1N1CCN(c2cc(=O)n(-c3ccc(Cl)cc3)c(=O)[nH]2)CC1
inactive: growth inhibition [1] -5.8% | growth inhibition [2] -7.77% | viability increase [3] -2.22% | viability [4] 84.4% | viability [5] 77.7% | inhibition [6] 1.07% | RAM network inhibition [7] 7.55%
